BB579 growth dn – reduces growth of yeast BB579 in restrictive medium; S. cerevisiae BB579 growth, OD615, 48 h; inhibition, % at 10 µM; 140,000 compounds, 0.51% hits;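 active = inhibition above a set limit, 3 SD over the mean compound inhibition, cut at about 44% in these data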
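System: Saccharomyces cerevisiae DeaD strain BB579, replicative lifespan model yeast | Buffer or medium: Restrictive glucose-based CSMM-D medium | Times: 4 h preincubation and 48 h exposure at 30 °C | Detection: OD615 turbidity measurement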
KCC2 mod – KCC2 (human) Cl- transport modulation | Q9H2X9 | KCC2 cells, thallium flux FluoZin-2 fluorescence | B-score of Tl+ flux slope (higher = more flux/activation; lower = inhibition) at 10 µM | 190,000 compounds, 2.2% hits | AID 1456;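 active = thallium flux slope and its plate-corrected score both differing from the plate sample mean at a set confidence after two filtering rounds, in either direction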;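 also: slope of fluorescence scaled to starting intensity during 10 to 20 s after thallium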
RAM inhibit – inhibitors of the yeast RAM network; S. cerevisiae dse1pr::URA3 reporter, 5-FOA growth OD615, 2 d; analog-sensitive cbk1-as2 kinase mutant strain; inhibition, % at 50 µM; 190,000 compounds, 1.8% hits; AID 868;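 active = inhibition above a set limit, 3 SD over mean compound inhibition, cut at about 8.4% in these data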;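 also: 0% = DMSO-only wells with no growth and 100% = 10 µM 1-NA-PP1 full growth; inhibition rescues growth on 5-FOA so higher OD means more RAM inhibition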
Yeast lifespan up – yeast lifespan extension. 130,000 compounds, 0.68% hits. inhibition of the nicotinamide effect, % at 10 µM. S. cerevisiae growth with nicotinamide, OD615; deaD strain in restrictive glucose medium;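 active = inhibition above a set limit, placed 3 SD over the median of all compounds, cut at about 26% in these data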;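 also: 0% = nicotinamide-treated wells and 100% = cells grown without nicotinamide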
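assay system = DeaD-strain S. cerevisiae | measured by = absorbance at 615 nm | probe or stimulus = nicotinamide 1.5 mM | buffer or medium = CSMM-D glucose medium, restrictive | times = 48 h at 30 °C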
WT yeast gro inh – growth inhibition of WT yeast, mitochondrial fusion screen. mitochondrial fusion phenotypic screen, WT strain. 190,000 compounds, 2.1% hits. AID 1362. inhibition, % at 10 µM; in the data active = inhibition above about 58%; tested in S. cerevisiae
An asterisk follows results filed as active; / = no result shown. In the library only some 5.5% were active in any assay of this set; here they are far more common.

SMILES	BB579 growth dn	KCC2 mod	RAM inhibit	Yeast lifespan up	WT yeast gro inh
CC(C)=CC(O)C/C(C)=C/COc1ccc2ccc(=O)oc2c1 (configuration not stated)	/	-0.6	/	/	/
CCn1c(SCC(=O)NCCOC)nc2sc3c(c2c1=O)CCCC3	-10	0	1	-22	-1
Cc1ccc2oc(=O)c3cc(C(=O)N4CCN(C(=O)c5ccco5)CC4)sc3c2c1	/	-2.5*	1	/	20
Cc1ccccc1OCC(=O)Nc1ccccc1-c1ccccc1NC(=O)COc1ccccc1C	-10	-0.55	9.4*	8	11
O=S(=O)(c1ccccc1)n1ccc2cccnc21	-9	0.53	1	13	-7
CCc1ccc(OC)c(-c2csc(N)n2)c1	/	-3	1	/	58*
CCOC(=O)c1c(C)oc2c1c(C(c1cccnc1)N1CCCCC1)c(O)c1ccccc12 (configuration not stated)	-35	-0.027	1	50*	71*
O=C(CCS(=O)(=O)c1ccc(Cl)cc1)NCCc1c[nH]c2ccccc12	/	-0.37	3	/	-7
CC1CCC(C(C)C)C(OC(=O)COC(=O)c2cccn2C)C1 (configuration not stated)	-66	-0.93	0	-4	74*
CCCCOC(=O)CCn1c(=S)oc2ccccc21	-40	-0.078	0	-8	-39
Cc1ccc(S(=O)(=O)c2c(C)cc(C)nc2Oc2cccc(C)c2C)cc1	-42	/	4	-22	66*
CCC/C(C)=N/NC(=O)c1ccccc1O	-26	0.11	0	3	16
Cc1c(C(=O)Nc2ccc3c(c2)OCO3)sc2ncn(CC(=O)N3CC(C)CC(C)C3)c(=O)c12 (configuration not stated)	-35	0.17	4	-9	-7
Cc1cc(N2CCN(c3nc(-c4ccccc4)cs3)CC2)c2ccccc2n1	/	0.26	0	/	70*
Cc1ccc(C(=O)NN(CCC(=O)NC(C)(C)C)C2=NS(=O)(=O)c3ccccc32)cc1	-12	-0.22	9.6*	2	-13
C#CC[N+](C)(C)CCCCCCCCCC	8	0.22	-1	-5	9
CCOC(=O)c1nn(-c2cccc(OC)c2)c2nc(CC)c(C#N)c(=O)n12	-30	-2	8.4*	4	-10
COC(=O)c1cnn(-c2ccc(Cl)cc2)c1/C=N/NC(N)=S	/	1.4	/	/	/
CCNc1nc(NC(C)C)nc(N(C#N)CCOc2ccc(Cl)cc2Cl)n1	-42	/	2	-9	80*
O=C(COc1c(F)c(F)c(C(F)(F)F)c(F)c1F)Nc1ccc(N2CCOCC2)c(Cl)c1	-22	-1.2	5	-4	70*
Cc1ccc(Cn2c(C(=O)O)cc3sccc32)cc1	-34	-0.25	7	26*	-9
O=C(NCc1ccccn1)c1cn(-c2ccccc2)nc1-c1ccc(Cl)cc1	-9	1.2	-1	-5	16
CC1(C)CC(=O)C/C(=N\NC(=O)Cc2ccccc2)C1	4	-0.71	-1	1	-2
CC(=O)NC(c1cccc([N+](=O)[O-])c1)c1c(OC(C)=O)ccc2ccccc12 (configuration not stated)	-37	-0.27	1	/	1
CC#C[C@]1(O)CC[C@H]2[C@@H]3CCC4=CC(=O)CCC4=C3[C@@H](c3ccc(N(C)C)cc3)C[C@@]21C	-35	-0.13	3	2	87*
SMILES	BB579 growth dn	KCC2 mod	RAM inhibit	Yeast lifespan up	WT yeast gro inh
O=C(/C=C/c1ccccc1)NC(=O)c1ccccc1O	/	0.24	/	/	/
COC(=O)c1cc2c(C)nn(-c3ccccc3)c2s1	-5	-0.0011	4	-27	6
Cc1c(N=Cc2cc(Br)cc(Br)c2O)cccc1C(=O)O	98*	-0.9	-2	-13	3
COc1ccc(/C=C/C(=O)C2C(=O)C=C(C)OC2=O)cc1O (configuration not stated)	-3	-1.3	2	44*	17
CC(/C=N/n1c(-c2ccc(Cl)cc2)n[nH]c1=S)=C\c1ccco1	-11	13*	3	-5	72*
CCN(CC)CC(=O)Nc1scc2c1c(=O)oc1ccccc12	/	-0.85	/	/	/
CCO[C@H]1OC(C(=O)Nc2ccccc2)=C[C@@H](c2ccc(C(F)(F)F)cc2)[C@@H]1CCCO	/	-0.31	9.0*	/	75*
CCN1C(=O)/C(=C/c2ccc(C)s2)NC1=S	-52	/	2	-10	29
CC(=O)C1=C(c2cccc([N+](=O)[O-])c2)N(C(C)=O)n2c(C)nnc2S1	/	1.9	0	/	60*
CCCc1sc(N)nc1-c1ccc(Cl)cc1	-41	-1.9	3	-8	69*
c1cncc(-c2nnc(-c3cccnc3)nn2)c1	53*	0.014	1	5	14
Cc1cccc(NC(=O)Cn2cnc3c(oc4nc5c(cc43)COC(C)(C)C5)c2=O)c1	-8	0.76	8.5*	-4	-10
COc1ccc(C(CCc2ccc(C)o2)NC(=O)Nc2ccc(OC)cc2OC)cc1 (configuration not stated)	-7	-0.04	10*	-12	21
CCc1cccc(C)c1NC(=S)NCCc1c(C)[nH]c2ccc(C)cc12	45*	-1.4	7	2	62*
O=C(O)Cc1sc(-c2ccccc2Cl)nc1-c1ccccc1	/	-1.6	4	/	-23
COc1cc(-c2nc(CN(C)Cc3nnc(C)o3)c(C)o2)ccc1F	/	-2	2	/	-6
COc1ccc(C(c2nnnn2Cc2ccc(F)cc2)N2CCN(c3ccccc3)CC2)cc1 (configuration not stated)	-18	-2.9	-1	-8	32
S=C1NC2(CCCCC2)Cc2ccccc21	-35	0.97	1	1	69*
COc1ccc(-c2cc(C(=O)Nc3ccccc3SC)no2)cc1OC	-33	0.11	8.7*	3	16
COc1ccc(S(=O)(=O)Nc2nc3c(s2)CCCC3)cc1	/	-0.29	0	/	-19
CCCOC(=O)c1c(NC(=O)CSc2nc(-c3ccco3)cc(C(F)(F)F)n2)sc(C(=O)OC)c1C	-70	/	8.8*	6	4
CC(C)(C)c1cc(/C=N/O)cc(C(C)(C)C)c1O	-4	-0.85	0	4	80*
Cc1ccccc1NC1=NC(=S)N(c2ccccc2)C12CCOC(C)(C)C2 (configuration not stated)	-34	26*	4	-2	-20
Cc1[nH]c2ccccc2c1C(=O)COC(=O)C1CC(=O)N(Cc2ccccc2)C1 (configuration not stated)	-45	-1.3	0	-20	-6
Cc1ccc(S(=O)(=O)N(CC(=O)NCCC2=CCCCC2)Cc2ccccc2F)cc1	-32	-0.63	8	19	61*
COc1ccc(/C=C(\NC(=O)c2ccccc2)C(=O)NCCC(=O)O)cc1	/	/	3	/	-10
O=C(O)CCC(=O)Nc1nc2ccccc2s1	-66	-0.11	1	0	-8
COc1ccc(NC(C)(C)c2nnnn2-c2c(C)cccc2C)cc1	/	-3.1	/	/	/
CCOc1cccc(NC(=O)C2CC(=O)NC(=Nc3ccccc3)S2)c1 (configuration not stated)	-67	0.11	5	-7	16
O=C(OCC(=O)N1CCc2ccccc2C1)c1cc(=O)[nH]c2ccccc12	/	-2.9	/	/	/

Screening results from PubChem BioAssay.
